Drawing on ChEMBL document CHEMBL4229364, “Structure-activity relationships of 2, 4-disubstituted pyrimidines as dual ERα/VEGFR-2 ligands with anti-breast cancer activity” (Eur J Med Chem, 2018), this text covers IC50, inhibition and Activity for 23 compounds.

The source made the active and inactive calls. No cut-off for these calls is given here.

For assay [1], the target named is T1, Vascular endothelial growth factor receptor 2 (Homo sapiens, UniProt P35968). Kind of assay: Inhibition of VEGFR2 (unknown origin) using TK substrate after 1 hr by HTRF assay. A general note: Time-resolved FRET reads energy transfer from a long-lived donor to a nearby acceptor.
Assay [2] concerns Ishikawa. As to the kind of experiment: Antiproliferative activity against human Ishikawa cells after 48 hrs by MTT assay. Type of assay: functional, cell-based. In short, it runs like this:
(§1)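 MTT assay. Cells were grown in RPMI1640 with 10% FBS and penicillin/streptomycin at 37°C, 5% CO2, seeded at 1×10^5/mL and rested 24 h. Compound was added at 4×10^-5 to 1×10^-6 mol/L for 48 h; controls received 1% DMSO. MTT (5 mg/mL) was added for 4 h in the dark and the formazan dissolved in DMSO. A490 was read and IC50 derived.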
In general terms: Tetrazolium assays rely on reduction of a dye to a coloured formazan, in cell work by metabolically active cells.

Assay [3] addresses T1, Vascular endothelial growth factor receptor 2. The following applies: at 10 µM.
Assay [4] concerns HUVEC. Kind of assay: Antiproliferative activity against HUVEC after 48 hrs by MTT assay. The assay is classed as functional, cell-based. As to conditions: Homo sapiens. In short, it runs like this:
as §1

The subject of assay [5] is MCF7. As to the kind of experiment: Antiproliferative activity against human MCF7 cells after 48 hrs by MTT assay. The assay is classed as functional, cell-based. As to conditions: MCF7, 48 h. In short, it runs like this: as §1
Assay [6] addresses T2, Estrogen receptor (Homo sapiens, UniProt P03372).
T2 sequence (P03372 whole entry): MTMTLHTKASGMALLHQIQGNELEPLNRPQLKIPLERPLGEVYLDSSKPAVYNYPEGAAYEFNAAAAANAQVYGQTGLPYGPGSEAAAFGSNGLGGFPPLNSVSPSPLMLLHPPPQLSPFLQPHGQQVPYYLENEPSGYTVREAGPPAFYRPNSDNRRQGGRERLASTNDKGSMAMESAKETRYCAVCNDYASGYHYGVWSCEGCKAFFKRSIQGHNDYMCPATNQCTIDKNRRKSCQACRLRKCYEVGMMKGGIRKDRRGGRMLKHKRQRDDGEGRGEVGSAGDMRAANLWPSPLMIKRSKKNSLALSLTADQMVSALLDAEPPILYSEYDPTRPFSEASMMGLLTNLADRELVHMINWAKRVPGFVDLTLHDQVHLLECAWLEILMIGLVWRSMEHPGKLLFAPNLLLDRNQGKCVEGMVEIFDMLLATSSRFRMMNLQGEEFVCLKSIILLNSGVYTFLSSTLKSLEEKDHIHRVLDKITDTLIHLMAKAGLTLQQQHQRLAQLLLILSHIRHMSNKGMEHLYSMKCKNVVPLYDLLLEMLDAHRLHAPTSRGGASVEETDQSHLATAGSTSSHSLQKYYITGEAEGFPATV
Kind of assay: Displacement of Fluormone ES2 Green from full length human ER-alpha expressed in insect cells after 2 hrs by fluorescence polarization assay. On the technique in general: In fluorescence polarisation assays a small probe gives low polarisation when free and higher when bound to something large.

The subject of assay [7] is Chorioallantoic membrane. Kind of assay: In vivo antiangiogenic activity in chicken egg chorioallantoic membrane at 1 uM after 72 hrs. Type of assay: functional, organism-based. The following applies: Gallus gallus. In short, it runs like this:
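Chick CAM assay. Fertilized eggs were incubated 7 days at 37°C, then a window of about 1 cm² was opened in the shell. […] Eggs were incubated a further 72 h at 37°C and 60% humidity. CAM was fixed in acetone/ethanol for 10 min and vessels imaged.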

T1 sequence (P35968 whole entry): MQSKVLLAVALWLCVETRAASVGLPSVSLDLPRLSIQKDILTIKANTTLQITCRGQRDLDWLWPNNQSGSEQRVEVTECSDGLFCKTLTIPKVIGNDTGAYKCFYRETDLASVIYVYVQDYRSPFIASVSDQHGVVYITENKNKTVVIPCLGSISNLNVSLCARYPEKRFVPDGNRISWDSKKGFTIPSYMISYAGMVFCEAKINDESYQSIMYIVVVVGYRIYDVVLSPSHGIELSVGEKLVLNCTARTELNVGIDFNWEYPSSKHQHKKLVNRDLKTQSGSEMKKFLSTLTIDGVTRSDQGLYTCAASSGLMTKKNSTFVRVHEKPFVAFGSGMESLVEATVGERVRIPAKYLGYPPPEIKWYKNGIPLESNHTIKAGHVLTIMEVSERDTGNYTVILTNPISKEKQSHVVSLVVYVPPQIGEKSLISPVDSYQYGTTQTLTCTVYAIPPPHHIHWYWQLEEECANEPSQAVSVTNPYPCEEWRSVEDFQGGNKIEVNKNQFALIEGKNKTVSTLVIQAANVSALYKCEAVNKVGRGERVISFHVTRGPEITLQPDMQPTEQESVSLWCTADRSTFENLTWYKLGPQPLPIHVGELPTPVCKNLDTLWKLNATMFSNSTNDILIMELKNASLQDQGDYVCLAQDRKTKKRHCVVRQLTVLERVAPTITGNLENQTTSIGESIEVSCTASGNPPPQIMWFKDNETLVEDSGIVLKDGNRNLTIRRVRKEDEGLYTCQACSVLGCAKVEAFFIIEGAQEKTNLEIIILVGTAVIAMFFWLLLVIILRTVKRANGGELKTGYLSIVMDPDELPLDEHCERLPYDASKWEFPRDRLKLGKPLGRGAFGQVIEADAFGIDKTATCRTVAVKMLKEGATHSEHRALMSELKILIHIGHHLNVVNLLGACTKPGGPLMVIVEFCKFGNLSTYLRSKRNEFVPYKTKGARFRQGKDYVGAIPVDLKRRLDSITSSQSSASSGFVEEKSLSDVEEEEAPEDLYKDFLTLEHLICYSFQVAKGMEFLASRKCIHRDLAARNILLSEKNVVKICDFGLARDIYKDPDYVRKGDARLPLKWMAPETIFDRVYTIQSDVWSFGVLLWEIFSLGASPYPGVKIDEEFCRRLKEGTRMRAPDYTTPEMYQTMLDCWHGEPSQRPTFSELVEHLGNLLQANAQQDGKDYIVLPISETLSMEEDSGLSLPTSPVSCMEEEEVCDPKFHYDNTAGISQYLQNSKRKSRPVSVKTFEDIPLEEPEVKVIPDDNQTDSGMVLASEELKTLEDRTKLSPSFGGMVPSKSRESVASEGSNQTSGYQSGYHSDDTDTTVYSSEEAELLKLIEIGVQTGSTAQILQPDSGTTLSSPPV

Turning to `COc1ccc(-c2nc(Cl)cc(Nc3ccc(OCCN(C)C)cc3)n2)cc1`, the 50% inhibitory concentration (IC50) (as a rule, the midpoint of a concentration-inhibition curve) in assay [1] is above 1 µM; in assay [2], 5.67 µM; in assay [4], 6.31 µM; in assay [5] it was 3.54 µM. The inhibition (commonly the percentage by which the read-out fell short of the control) in assay [3] came out at 40%.

For the compound `COc1ccc(-c2nc(Cl)cc(Nc3ccc(NC(=O)CN4CCCC4)cc3)n2)cc1`, the IC50 in assay [1] is above 1 µM; in assay [2] it was 18.4 µM; in assay [6], 2.86 µM; in assay [4], 4.82 µM; in assay [5], 23.4 µM. Besides, the inhibition in assay [3] came to 61.3%.

Turning to `COc1ccc(-c2nc(Cl)cc(Oc3ccc(OCCN4CCCC4)cc3)n2)cc1`, the IC50 is above 1 µM in assay [1]; 25.5 µM in assay [2]; 6.22 µM in assay [6]; 15.8 µM in assay [4]; 21.3 µM in assay [5]. The inhibition in assay [3] was 39.8%.

Take `CCN(CC)CC(=O)Nc1ccc(Nc2nc(-c3ccc(OC)cc3)nc(Cl)c2-c2ccccc2)cc1`: the concentration for half-maximal inhibition (IC50) was above 1 µM in assay [1], above 40 µM in assay [2], above 40 µM in assay [4] and above 40 µM in assay [5]. In addition, the inhibition in assay [3] was 40.2%.

Turning to `CN(C)CCOc1ccc(Nc2nc(-c3ccc(O)cc3)nc(Cl)c2-c2ccccc2)cc1`, the IC50 in assay [1] was above 1 µM; in assay [2], 37.1 µM; in assay [6], 3.42 µM; in assay [4], 13.8 µM; in assay [5] it was 33.1 µM. Further, in assay [3], the inhibition stood at 68.5%.

In the case of `COc1ccc(-c2nc(Cl)c(-c3ccccc3)c(Nc3ccc(OCCN4CCCC4)cc3)n2)cc1`, the IC50 was above 1 µM in assay [1], 3.81 µM in assay [2], 5.02 µM in assay [4] and 7.84 µM in assay [5]. Also, the inhibition in assay [3] turned out to be 49.4%.

As for `COc1ccc(-c2nc(Cl)c(-c3ccccc3)c(Nc3ccc(NC(=O)CN4CCCC4)cc3)n2)cc1`, the half-maximal inhibitory concentration (IC50) in assay [1] was 0.203 µM; in assay [2] it was above 40 µM; in assay [4], above 40 µM; in assay [5], above 40 µM. The compound further showed an inhibition in assay [3] of 87.3%.

As to `CCN(CC)CC(=O)Nc1ccc(Nc2cc(Cl)nc(-c3ccc(OC)cc3)n2)cc1`, the half-maximal inhibitory concentration (IC50) in assay [1] is above 1 µM; in assay [2], 5.81 µM; in assay [4], 15 µM; in assay [5], above 40 µM. This compound registered an inhibition in assay [3] of 44%.

As to `COc1ccc(-c2nc(Cl)cc(Oc3ccc(OCCN(C)C)cc3)n2)cc1`, the half-maximal inhibitory concentration (IC50) in assay [1] is above 1 µM; in assay [2], above 40 µM; in assay [6], 5.96 µM; in assay [4], above 40 µM; in assay [5], above 40 µM. The compound also came in with an inhibition in assay [3] of 61.2%.

Turning to `COc1ccc(-c2nc(Cl)c(-c3ccccc3)c(Nc3ccc(OCCN(C)C)cc3)n2)cc1`, the half-inhibitory concentration (IC50) was above 1 µM in assay [1], 6.34 µM in assay [2], 14.2 µM in assay [4] and 7.56 µM in assay [5]. For the same compound, the inhibition in assay [3] was 50.9%.

Regarding `COc1ccc(-c2nc(Cl)cc(Nc3ccc(NC(=O)CN(C)C)cc3)n2)cc1`, the IC50 in assay [1] is above 1 µM; in assay [2], above 40 µM; in assay [4] it was above 40 µM; in assay [5], above 40 µM. Also, the inhibition in assay [3] is 66.2%.

Turning to `COc1ccc(-c2nc(Cl)c(-c3ccccc3)c(Nc3ccc(NC(=O)CN(C)C)cc3)n2)cc1`, the 50% inhibitory concentration (IC50) in assay [1] is above 1 µM; in assay [2] it was 17.1 µM; in assay [4], 10.3 µM; in assay [5] it was 17.7 µM. The inhibition in assay [3] was found to be 50.8%.

Regarding `CCN(CC)CCOc1ccc(Nc2cc(Cl)nc(-c3ccc(OC)cc3)n2)cc1`, the 50% inhibitory concentration (IC50) is 0.174 µM in assay [1]; 11.7 µM in assay [2]; 4.74 µM in assay [6]; 9.24 µM in assay [4]; 36.8 µM in assay [5]. This compound had an inhibition in assay [3] of 89.7%.

As to `CCN(CC)CCNC(=O)c1c(C)[nH]c(/C=C2\C(=O)Nc3ccc(F)cc32)c1C` [SUNITINIB], the outcome in assay [7] was Active. Half-maximal inhibition in assay [4] (IC50) required 6.36 µM.

Regarding `CC/C(=C(\c1ccccc1)c1ccc(OCCN(C)C)cc1)c1ccccc1` [TAMOXIFEN], the IC50 in assay [2] is 26.5 µM; in assay [5], 15.5 µM.

`CCN(CC)CCOc1ccc(Oc2cc(Cl)nc(-c3ccc(OC)cc3)n2)cc1`: the half-inhibitory concentration (IC50) is above 1 µM in assay [1]; 24.9 µM in assay [2]; 5.13 µM in assay [6]; 23.3 µM in assay [4]; 49.6 µM in assay [5]. This compound showed an inhibition in assay [3] of 80%.

On to `CCN(CC)CCOc1ccc(Nc2nc(-c3ccc(O)cc3)nc(Cl)c2-c2ccccc2)cc1`, for which the IC50 in assay [1] was above 1 µM; in assay [2], 12 µM; in assay [4], 8.81 µM; in assay [5] it was 35.6 µM. Besides, in assay [3], the inhibition is 76.9%.

Take `O=C(c1ccc(OCCN2CCCCC2)cc1)c1c(-c2ccc(O)cc2)sc2cc(O)ccc12` [RALOXIFENE]: the half-maximal inhibitory concentration (IC50) in assay [2] was determined as 24.4 µM; in assay [5], 13.2 µM.

Regarding `CCN(CC)CCOc1ccc(Nc2nc(-c3ccc(OC)cc3)nc(Cl)c2-c2ccccc2)cc1`, the half-maximal inhibitory concentration (IC50) in assay [1] amounted to 0.067 µM; in assay [2] it was 9.98 µM; in assay [4], 4.34 µM; in assay [5], 8.59 µM. This compound also displayed an inhibition in assay [3] of 90.3%.

For the compound `COc1ccc(-c2nc(Cl)c(-c3ccccc3)c(Oc3ccc(OCCN4CCCC4)cc3)n2)cc1`, the IC50 is above 1 µM in assay [1]; 14.1 µM in assay [2]; 2.17 µM in assay [6]; 10.6 µM in assay [4]; 32.4 µM in assay [5]. The inhibition in assay [3] was found to be 75.3%.

Consider `COc1ccc(-c2nc(Cl)c(-c3ccccc3)c(Oc3ccc(OCCN(C)C)cc3)n2)cc1`, for which the IC50 in assay [1] is 0.101 µM; in assay [2], 17.7 µM; in assay [4] it was 11.7 µM; in assay [5], 21.8 µM. Besides, the inhibition in assay [3] was 90.9%.

With `CCN(CC)CCOc1ccc(Oc2nc(-c3ccc(OC)cc3)nc(Cl)c2-c2ccccc2)cc1`, the half-inhibitory concentration (IC50) in assay [1] was above 1 µM; in assay [2] it was 23.5 µM; in assay [4] it was 15.1 µM; in assay [5], above 40 µM. In assay [3], this compound had an inhibition of 60.2%.

As to `COc1ccc(-c2nc(Cl)cc(Nc3ccc(OCCN4CCCC4)cc3)n2)cc1`, the half-inhibitory concentration (IC50) in assay [1] was above 1 µM; in assay [2] it was 17.3 µM; in assay [4], 11.3 µM; in assay [5] it was 43.7 µM. In assay [3], the inhibition was 51.9%.
